The results in this text go back to ChEMBL document CHEMBL4725495, “Resorufin Enters the Photodynamic Therapy Arena: A Monoamine Oxidase Activatable Agent for Selective Cytotoxicity” (ACS Med Chem Lett, 2020).

For orientation: IC50 means the concentration at which inhibition is half-maximal.

Molecules are shown by their SMILES. The source made the active and inactive calls. No cut-off for these calls is given here.

One data set has as its system MCF7. Kind of data set: Photocytotoxicity against human MCF-7 cells assessed as reduction in cell viability irradiated with 595 nm LED for 4 hrs measured after 24 hrs by MTT assay. As to conditions: MCF7, light or radiation study. In kind it is functional, cell-based. A digest of the protocol:
(§1)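 Cells incubated with varying R1 concentrations, then irradiated 4 h with 595 nm LED (20 mW/cm2); viability read by MTT assay; IC50 from concentration–viability curves.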

The subject of data set [1] is SH-SY5Y. As to the kind of experiment: Photocytotoxicity against human SH-SY5Y cells assessed as reduction in cell viability irradiated with 595 nm LED for 4 hrs measured after 24 hrs by MTT assay. In kind it is functional, cell-based. As to conditions: light or radiation study. A digest of the protocol: as §1
Data set [2] can be described thus: Photocytotoxicity against […] cells assessed as reduction in cell viability irradiated with 595 nm LED for 4 hrs measured after 24 hrs by MTT assay. As to conditions: NIH3T3, light or radiation study. In kind it is cell-based. The method, boiled down: as §1
A general note: Tetrazolium dyes change colour on reduction, which living cells bring about.

The subject of data set [3] is SH-SY5Y. As to the kind of experiment: Photocytotoxicity against human SH-SY5Y cells assessed as reduction in cell viability for 30 mins followed by irradiation with LED light after 30 mins by MTTassay. As to conditions: light or radiation study, 0.5 h. Type of data set: functional, cell-based. The method, boiled down: (§2)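 Cells incubated with varying R1 concentrations, then irradiated 30 min with 595 nm LED (20 mW/cm2); viability by MTT assay; IC50 from curves.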

Data set [4] can be described thus: Photocytotoxicity against […] cells assessed as reduction in cell viability for 30 mins followed by irradiation with LED light after 30 mins by MTTassay. In kind it is cell-based. The following applies: nih3t3, 0.5 h. A digest of the protocol:
as §2

In data set [5] the test system is SH-SY5Y. Kind of data set: Induction of ROS production in human SH-SY5Y cells assessed as green emission irradiation with LED light for 30 mins measured after 3 hrs incubation by DCFH-DA staining based fluorescence microscopy. In kind it is functional, cell-based. The method, boiled down:
(§3)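 Cells loaded with R1 for 3 h and with DCFH2-DA ROS sensor, then irradiated 30 min with LED (20 mW/cm2); green emission from oxidized sensor imaged by fluorescence microscopy.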

Data set [6] deals with SH-SY5Y. Kind of data set: Induction of ROS production in human SH-SY5Y cells irradiation with LED light for 30 mins measured after 3 hrs by DCFH-DA staining based fluorescence microscopy in presence of clorgyline. In kind it is functional, cell-based. A digest of the protocol: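 SH-SY5Y cells pretreated 30 min with clorgyline (0.1 μM), then incubated 3 h with R1 plus DCFH2-DA sensor and irradiated 30 min with LED (20 mW/cm2); green fluorescence imaged.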

For the next data set, the system named is NIH3T3. As to the kind of experiment: Induction of ROS production in […] cells irradiation with LED light for 30 mins measured after 3 hrs by DCFH-DA staining based fluorescence microscopy. In kind it is functional, cell-based. The method, boiled down: as §3
For data set [7], the system named is SH-SY5Y. As to the kind of experiment: Induction of apoptosis in human SH-SY5Y cells assessed as apoptotic cells incubated in dark for 4 hrs at 2.5 uM by Annexin V-FITC/PI staining based confocal microscopy. Type of data set: functional, cell-based. The method, boiled down:
(§4)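 SH-SY5Y cells incubated with R1 (2.5 μM), kept dark or irradiated 4 h with 595 nm LED (20 mW/cm2), then stained with annexin V-FITC (green, early apoptosis) and propidium iodide (red, late apoptotic/necrotic); confocal imaging.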

In data set [8] the test system is SH-SY5Y. As to the kind of experiment: Induction of apoptosis in human SH-SY5Y cells assessed as necrotic cells level irradiated with 595 nm LED for 4 hrs at 2.5 uM by Annexin V-FITC/PI staining based confocal microscopy. In kind it is functional, cell-based. A digest of the protocol:
as §4

Data set [9] relates to SH-SY5Y. As to the kind of experiment: Induction of apoptosis in human SH-SY5Y cells assessed as early apoptotic cells level irradiated with 595 nm LED for 4 hrs at 2.5 uM by Annexin V-FITC/PI staining based confocal microscopy. Type of data set: functional, cell-based. A digest of the protocol: as §4
The test system of data set [10] is SH-SY5Y. Kind of data set: Induction of apoptosis in human SH-SY5Y cells assessed as late apoptotic cells level irradiated with 595 nm LED for 4 hrs at 2.5 uM by Annexin V-FITC/PI staining based confocal microscopy. In kind it is functional, cell-based. A digest of the protocol:
as §4

The test system of data set [11] is SH-SY5Y. As to the kind of experiment: Photocytotoxicity against human SH-SY5Y cells assessed as cell viability at 2.5 uM irradiated with 595 nm LED for 4 hrs measured after 24 hrs by MTT assay. As to conditions: light or radiation study, read-out: Activity. Type of data set: functional. A digest of the protocol:
as §1

Data set [12] is described as follows: Photocytotoxicity against […] cells assessed as cell viability at 2.5 uM irradiated with 595 nm LED for 4 hrs measured after 24 hrs by MTT assay. In kind it is cell-based, NIH3T3. As to conditions: read-out: Activity. The method, boiled down: as §1
In data set [13] the test system is SH-SY5Y. Kind of data set: Photocytotoxicity against human SH-SY5Y cells assessed as cell viability in dark at 2.5 uM measured after 24 hrs by MTT assay. Type of data set: functional, cell-based. The method, boiled down: (§5)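 Cells incubated with varying R1 concentrations and kept in the dark in parallel with irradiated plates; viability by MTT assay.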
The nature of data set [14]: Photocytotoxicity against […] cells assessed as cell viability in dark at 2.5 uM measured after 24 hrs by MTT assay. In kind it is cell-based. As to conditions: nih3t3, 24 h. The method, boiled down: as §5
Data set [15] relates to SH-SY5Y. Kind of data set: Induction of ROS production in human SH-SY5Y cells assessed as green emission irradiation with LED light after 30 mins in presence of NaN3 measured after 3 hrs incubation by DCFH-DA staining based fluorescence microscopy. In kind it is functional, cell-based. The method, boiled down: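 SH-SY5Y cells pretreated with NaN3 as 1O2 quencher, then incubated with R1 and DCFH2-DA and irradiated with LED (20 mW/cm2); sensor green emission imaged by fluorescence microscopy.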

Data set [16] has as its target T1, Amine oxidase [flavin-containing] A (Homo sapiens, UniProt P21397).
T1 sequence (P21397 whole entry): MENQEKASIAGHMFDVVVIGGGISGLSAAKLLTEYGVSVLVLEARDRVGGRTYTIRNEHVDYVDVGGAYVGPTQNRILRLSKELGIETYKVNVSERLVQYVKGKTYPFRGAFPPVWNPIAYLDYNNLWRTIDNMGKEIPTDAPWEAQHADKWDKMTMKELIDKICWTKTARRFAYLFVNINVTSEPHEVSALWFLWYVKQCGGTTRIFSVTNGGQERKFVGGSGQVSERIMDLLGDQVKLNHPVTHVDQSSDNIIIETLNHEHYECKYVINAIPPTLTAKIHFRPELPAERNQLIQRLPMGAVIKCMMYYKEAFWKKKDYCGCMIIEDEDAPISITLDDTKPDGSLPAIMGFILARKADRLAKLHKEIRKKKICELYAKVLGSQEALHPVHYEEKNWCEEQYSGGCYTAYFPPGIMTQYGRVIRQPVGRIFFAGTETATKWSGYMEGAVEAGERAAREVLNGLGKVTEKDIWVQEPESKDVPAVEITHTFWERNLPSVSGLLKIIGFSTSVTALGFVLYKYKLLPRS
Kind of data set: Prodrug activation assessed as MAO-A (unknown origin) mediated drug activation measuring increase in emission signal at 620 nm at 10 uM over 3 hrs by fluorescence spectroscopy.

Data set [17] has as its target T2, Amine oxidase [flavin-containing] B (Homo sapiens, UniProt P27338).
T2 sequence (P27338 whole entry): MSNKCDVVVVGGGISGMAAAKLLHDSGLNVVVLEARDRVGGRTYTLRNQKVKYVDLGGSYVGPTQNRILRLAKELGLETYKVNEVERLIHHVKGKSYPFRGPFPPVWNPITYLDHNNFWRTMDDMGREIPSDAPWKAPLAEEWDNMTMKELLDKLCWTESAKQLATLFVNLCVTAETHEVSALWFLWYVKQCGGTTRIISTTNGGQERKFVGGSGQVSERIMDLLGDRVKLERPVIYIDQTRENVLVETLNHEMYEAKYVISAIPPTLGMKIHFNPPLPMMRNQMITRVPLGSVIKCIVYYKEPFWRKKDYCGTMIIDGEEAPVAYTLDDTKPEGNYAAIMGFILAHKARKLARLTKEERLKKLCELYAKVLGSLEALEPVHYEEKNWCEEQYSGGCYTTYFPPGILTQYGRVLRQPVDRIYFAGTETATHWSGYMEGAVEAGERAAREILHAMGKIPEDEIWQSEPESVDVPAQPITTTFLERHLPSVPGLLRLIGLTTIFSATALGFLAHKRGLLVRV
Kind of data set: Prodrug activation assessed as MAO-B (unknown origin) mediated drug activation measured increase in emission signal at 620 nm at 10 uM over 3 hrs by fluorescence spectroscopy.

The nature of data set [18]: Photostability in pH 7.4 PBS buffer at 408/500 nm irradiated with 595 nm LED for 4 hrs. In kind it is physicochemical. The following applies: pH 7.4, 4 h.
The nature of data set [19]: Induction of singlet oxygen generation using PBS buffer assessed as decrease in absorbance of ADMDA at 380 nm irradiated with 595 nm LED. In kind it is functional. The method, boiled down:
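R1 (10 μM) pretreated with MAO-A or MAO-B (20 μg/mL) in PBS pH 7.4, 1% DMSO, with water-soluble anthracene trap ADMDA; kept dark 2 min, then irradiated with 595 nm LED (20 mW/cm2); ADMDA absorbance at 380 nm followed.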

Data set [20] has as its system SH-SY5Y. As to the kind of experiment: Induction of ROS production in human SH-SY5Y cells in dark measured 3 hrs by DCFH2-DA fluorescence assay relative to control.
Data set [21] has as its target T1, Amine oxidase [flavin-containing] A. Kind of data set: Prodrug activation assessed as MAO-A (unknown origin) mediated drug activation by measuring red shift of absorption maxima at 588/595 nm at 10 uM for 3 hrs by absorption spectroscopy.

Turning to `NCCCOc1ccc2nc3ccc(=O)cc-3oc2c1I`, the concentration for half-maximal inhibition (IC50) in the data set on MCF7 is 4000 nM; in the data set on SH-SY5Y [1], 420 nM; in data set [2] it was 6500 nM; with SH-SY5Y [3] it was 1900 nM. Besides, the Activity result in data set [4] is “Non-Toxic”; in [14], “Non-Toxic”; in data set [16], “Not Active”; in [17], “Not Active”; in data set [21] it was “Active”. In addition, the outcome in the data set on SH-SY5Y [5], in the data set with SH-SY5Y [8], in the data set on SH-SY5Y [9] and with SH-SY5Y [10] was Active. Further, the result (in the data set on SH-SY5Y [6]; with NIH3T3; in the data set on SH-SY5Y [7]; with SH-SY5Y [13]; with SH-SY5Y [15]; in data set [19]) was inactive. Also, the outcome with SH-SY5Y [20] was inactive. For the same compound, in the data set with SH-SY5Y [11], the viability at 2.5 µM stood at 3%. Moreover, the viability at 24 h, 2.5 µM in [12] came to 70%. Further, the Stabilty entry in data set [18] is “Stable”.
